Compound activity as filed in PubChem BioAssay.
Only some compounds are listed: those with a hit (about 1.2% of all), similar ones and a draw of the others.
TNAP inh hiacc – inhibitors of human TNAP at high phosphate acceptor concentration; P05186; purified TNAP, CDP-star luminescence, 1 M DEA; inhibition, % at 20 µM; 200,000 compounds, 0.03% hits;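 active = over 50% inhibition of tissue-nonspecific alkaline phosphatase at 20 µM in the single-dose screen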;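 note: plate controls were DMSO wells for no effect and EDTA-quenched wells as full inhibition for full effect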
Target sequence (P05186 whole entry, looked up): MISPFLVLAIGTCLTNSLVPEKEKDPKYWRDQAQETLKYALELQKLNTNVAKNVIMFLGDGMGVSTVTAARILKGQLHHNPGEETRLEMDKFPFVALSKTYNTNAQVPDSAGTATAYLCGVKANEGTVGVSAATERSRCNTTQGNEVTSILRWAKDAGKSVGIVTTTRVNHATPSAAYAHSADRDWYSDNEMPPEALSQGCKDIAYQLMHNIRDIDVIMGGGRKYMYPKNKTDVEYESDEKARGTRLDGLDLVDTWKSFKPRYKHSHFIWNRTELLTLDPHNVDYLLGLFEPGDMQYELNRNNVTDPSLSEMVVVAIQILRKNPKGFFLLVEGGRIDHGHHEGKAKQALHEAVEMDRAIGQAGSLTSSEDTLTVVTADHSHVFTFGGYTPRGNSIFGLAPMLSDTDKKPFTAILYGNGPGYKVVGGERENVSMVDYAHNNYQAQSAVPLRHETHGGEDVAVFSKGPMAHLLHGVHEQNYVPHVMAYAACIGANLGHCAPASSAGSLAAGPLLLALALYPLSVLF
INS promoter inh – TRM-6 insulin promoter activity inhibition. TRM-6 cells, insulin promoter-eGFP reporter, imaging; reporter expression induced with tamoxifen. inhibition, % at 2 µM. AID 1273. 130,000 compounds, 0.9% hits;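 active = inhibition above the mean plus 3 SD, with well images judged a real hit on visual review, cut at about 60% in these data, passing the limit was not always enough; inconclusive = inhibition over the cutoff but images rejected on review; inactive = inhibition not above the cutoff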
TNAP inh noacc – inhibitors of human TNAP without phosphate acceptor. inhibition, % at 20 µM. purified TNAP, CDP-star luminescence, 30 min. 200,000 compounds, 0.26% hits;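 active = tissue-nonspecific alkaline phosphatase inhibition above about 50% at 20 µM in the single-dose screen, limit read from the data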;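 note: 0% = DMSO negative control and 100% = EDTA positive control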
TNAP act hi DEA – increases human TNAP activity under high phosphate acceptor concentration; P05186; purified TNAP, CDP-star luminescence, 1 M DEA, 30 min; active compounds read high; 0 = EDTA background, 1 = DMSO-only activity; activation factor at 20 µM; 200,000 tested, under 10 active; AID 1136;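 active = activation factor at least 2 at 20 µM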
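system = human TNAP | amount = enzyme diluted 1/800 final | reagent = 100 µM CDP-star substrate | signal = luminescent substrate turnover signal | dosing = one dose, 20 µM | benchmarks = EDTA negative control, DMSO positive control | measure = activation factor | timing = 30 min reaction, room temperature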
Efa HMGR inh – E. faecalis class II HMG-CoA reductase inhibition; 190,000 compounds, 0.41% hits; purified E. faecalis HMGR, NADPH absorbance 340 nm kinetic; inhibition, % at 10 µM; AID 1066;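 active = inhibition above a set limit, the median over all tested compounds plus 3 SD, cut at about 9.5% in these data; inconclusive = no clear call, values can overlap the other calls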;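 note: enzyme runs in reverse so mevalonate oxidation gives rising NADPH absorbance; 0% = complete reaction with DMSO and 100% = background rate lacking mevalonate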
* = called active by the depositor; ! = not active in a repeat.

What do the screens show for `Cn1c(SCc2cccc(Cl)c2)nc(C(F)(F)F)cc1=O`?
TNAP inh hiacc: -1.1; INS promoter inh: 17.4; TNAP inh noacc: -1.6; TNAP act hi DEA: 1; Efa HMGR inh: -2.8

What do the screens show for `Cc1ccc(-n2c(C)csc2=N)cc1`?
TNAP inh hiacc: -9.4; INS promoter inh: inconclusive; TNAP inh noacc: -13.4; TNAP act hi DEA: 1.1; Efa HMGR inh: -2.5

What do the screens show for `CCC(C)NC(=O)Cn1cc(S(=O)(=O)N2CCN(c3ccccc3F)CC2)c2ccccc2c1=O` (stereo unspecified)?
TNAP inh hiacc: -2.4; TNAP inh noacc: -2.7; TNAP act hi DEA: 1; Efa HMGR inh: -4.4

Results for CCc1nnc(NC(=O)CSc2nc(C)c3c(c2C#N)CCCC3)s1 ?
TNAP inh hiacc: -2.3; INS promoter inh: 84.6*; TNAP inh noacc: -11.6; TNAP act hi DEA: 1; Efa HMGR inh: -0.6

What do the screens show for `O[C@H]1COC2C1OC[C@@H]2O` (stereo partly specified)?
TNAP inh hiacc: 4.5; INS promoter inh: 18.2; TNAP inh noacc: -1.9; TNAP act hi DEA: 1; Efa HMGR inh: -6.3

How did Cc1ccc(/C=C(\C#N)c2nc3ccccc3[nH]2)s1 do in these assays?
TNAP inh hiacc: 0.7; INS promoter inh: 96.2*; TNAP inh noacc: -4.8; TNAP act hi DEA: 1; Efa HMGR inh: 5.8

What do the screens show for `Cc1ccc(S(=O)(=O)c2nc(S(C)(=O)=O)sc2NCC2CCCO2)cc1` (stereo unspecified)?
TNAP inh hiacc: -5.5; INS promoter inh: 65.4; TNAP inh noacc: -4.6; TNAP act hi DEA: 1.1; Efa HMGR inh: -4.7

What do the screens show for `Cc1ccc(NC(=O)CSc2nc3ccccc3c(=O)n2CCCN2CCCCC2)cc1Cl`?
TNAP inh hiacc: -9.2; INS promoter inh: -40.0; TNAP inh noacc: -29.7; TNAP act hi DEA: 1.1; Efa HMGR inh: -2.4

What do the screens show for `O=C1C2CC=CCC2C(=O)N1c1n[nH]c(CCc2ccccc2)n1` (stereo unspecified)?
TNAP inh hiacc: 2.1; INS promoter inh: 22.2; TNAP inh noacc: 78.9*; TNAP act hi DEA: 1; Efa HMGR inh: -1.1

How did COc1cc(/C=N/NC(=O)c2[nH]nc3c2CCc2ccccc2-3)ccc1O do in these assays?
TNAP inh hiacc: -5.4; INS promoter inh: 41.9; TNAP inh noacc: 65.5*; TNAP act hi DEA: 1.1; Efa HMGR inh: -4.7

How did O=c1oc2c(O)c(O)cc3c(=O)oc4c(O)c(O)cc1c4c23 do in these assays?
TNAP inh hiacc: 7.1; INS promoter inh: -28.6; TNAP inh noacc: 2.9; TNAP act hi DEA: 0.9; Efa HMGR inh: 23.6*

How did C/C(=N\NC(=O)c1ccn(C)n1)c1ccc(NC(=O)C2CCCC2)cc1 do in these assays?
TNAP inh hiacc: 0.6; INS promoter inh: 71.4*; TNAP inh noacc: 4.9; TNAP act hi DEA: 1; Efa HMGR inh: -5.1

Results for c1cc2c3c(cccc3c1)C(N1CCCCC1)=N2 ?
TNAP inh hiacc: -1.6; INS promoter inh: 87.1*; TNAP inh noacc: -8.1; TNAP act hi DEA: 1; Efa HMGR inh: -2.9

What do the screens show for `CC(C(=O)Nc1ccc(S(=O)(=O)N2CCOCC2)cc1)N1CCN(c2ccccn2)CC1` (stereo unspecified)?
TNAP inh hiacc: -7.7; INS promoter inh: 0.0; TNAP inh noacc: -17.4; TNAP act hi DEA: 1.1; Efa HMGR inh: 13.3*

How did COc1c(Cl)cc(C(=O)NN)cc1Cl do in these assays?
TNAP inh hiacc: 0.5; TNAP inh noacc: -2.7; TNAP act hi DEA: 1; Efa HMGR inh: -3.6

Results for CC(=O)N1N=C(c2cccs2)CC1c1cccs1 (stereo unspecified) ?
TNAP inh hiacc: -3.9; INS promoter inh: 23.1; TNAP inh noacc: -8.9; TNAP act hi DEA: 1; Efa HMGR inh: -4.0

Results for COc1ccc(CN2C(=O)[C@@H]3C(c4ccccc4Cl)=NO[C@@H]3C2=O)cc1 ?
TNAP inh hiacc: -6.8; TNAP inh noacc: -13.9; TNAP act hi DEA: 1.1; Efa HMGR inh: 10.9*

Results for NNc1ncnc2sc3c(c12)CCC3 ?
TNAP inh hiacc: 0.1; INS promoter inh: 27.3; TNAP inh noacc: 87.6*; TNAP act hi DEA: 1; Efa HMGR inh: 1.4

How did CCOc1ccccc1NC(=O)COC(=O)CC(NC(N)=O)c1ccc(Cl)cc1 (stereo unspecified) do in these assays?
TNAP inh hiacc: -6.2; TNAP inh noacc: -11.5; TNAP act hi DEA: 1.1; Efa HMGR inh: -2.9

What do the screens show for `CN1C(=O)c2c(sc3c2CC(C)(C)SC3)N2CCN=C12`?
TNAP inh hiacc: -2.5; TNAP inh noacc: -8.6; TNAP act hi DEA: 1

How did O=[N+]([O-])c1ccc(N/N=C/c2cccc(O)c2O)c(S(=O)(=O)N2CCOCC2)c1 do in these assays?
TNAP inh hiacc: 39.1; TNAP inh noacc: 78.9*; TNAP act hi DEA: 0.6; Efa HMGR inh: -2.0

How did COc1ccc(Cl)cc1Nc1nc(-c2sc(NC(=O)c3ccccc3)nc2C)cs1 do in these assays?
TNAP inh hiacc: 0.6; INS promoter inh: 40.5; TNAP inh noacc: 0.0; TNAP act hi DEA: 1; Efa HMGR inh: -9.6

How did N/C(Cc1ccccc1)=N\OC(=O)c1cccc2ccccc12 do in these assays?
TNAP inh hiacc: -3.6; INS promoter inh: -30.8; TNAP inh noacc: -11.0; TNAP act hi DEA: 1; Efa HMGR inh: -3.3

How did Cc1nc2ncnn2c(C)c1Cc1cccc(C(F)(F)F)c1 do in these assays?
TNAP inh hiacc: -5.6; INS promoter inh: 40.0; TNAP inh noacc: -11.8; TNAP act hi DEA: 1.1; Efa HMGR inh: -6.1

Results for O=C(Nc1ccc(N2CCOCC2)c(Cl)c1)c1cccnc1 ?
TNAP inh hiacc: 0.9; INS promoter inh: 15.8; TNAP inh noacc: -0.2; TNAP act hi DEA: 1; Efa HMGR inh: 1.1

Results for CC(NC(=O)c1ccccc1)c1ccc(Br)cc1 (stereo unspecified) ?
TNAP inh hiacc: 2.4; INS promoter inh: 87.5*; TNAP inh noacc: 2.8; TNAP act hi DEA: 1; Efa HMGR inh: -6.4

How did O=C1OC(N2CCN(C/C=C/c3ccccc3)CC2)c2ccccc21 (stereo unspecified) do in these assays?
TNAP inh hiacc: -3.6; INS promoter inh: 83.3*; TNAP inh noacc: 3.6; TNAP act hi DEA: 1; Efa HMGR inh: -2.6

What do the screens show for `NNC(=O)c1cc(O)c(O)c(O)c1`?
TNAP inh hiacc: 15.1; TNAP inh noacc: 57.5*; TNAP act hi DEA: 0.8; Efa HMGR inh: -0.2

How did CC1=C(C#N)C(NC(=O)c2ccc(Cl)cc2)(C(F)(F)F)C(=O)N1 (stereo unspecified) do in these assays?
TNAP inh hiacc: 1.7; INS promoter inh: -3.3; TNAP inh noacc: -18.3; TNAP act hi DEA: 1; Efa HMGR inh: -1.4

What do the screens show for `Cc1cc(NCCOCCO)n2ncc(-c3ccc(Cl)cc3)c2n1`?
TNAP inh hiacc: -2.4; INS promoter inh: 49.9; TNAP inh noacc: -9.4; TNAP act hi DEA: 1; Efa HMGR inh: -4.0

How did COc1ccc(C(=O)Nc2cccc(NC(C)=O)c2)cc1OC do in these assays?
TNAP inh hiacc: -1.4; INS promoter inh: 50.0; TNAP inh noacc: -7.9; TNAP act hi DEA: 1; Efa HMGR inh: -5.3

What do the screens show for `Cc1nn(C)cc1C(C(=O)NC1CCCCC1)N(C(=O)c1cnccn1)c1ccc(Oc2ccccc2)cc1` (stereo unspecified)?
TNAP inh hiacc: 3.9; INS promoter inh: 0.0; TNAP inh noacc: -8.9; TNAP act hi DEA: 1; Efa HMGR inh: 3.0
